Measurements published in ChEMBL document CHEMBL3124843, “Synthesis, cytostatic, antimicrobial, and anti-HCV activity of 6-substituted 7-(het)aryl-7-deazapurine ribonucleosides” (J Med Chem, 2014).
Activity calls are given as the source filed them. How the calls were made is not given here.

Assays:
[1] = Cytotoxicity against human HuH7 cells infected with Hepatitis C virus subtype 2a; assay type: cell-based, Huh-7
Hepatitis C virus [2] = assay: Antiviral activity against Hepatitis C virus subtype 2a infected in human HuH7 cells; assay type: functional, organism-based, Hepacivirus hominis; settings: genotype 2a, Huh-7
[3] = Cytotoxicity against human HuH7 cells infected with Hepatitis C virus subtype 1b; assay type: cell-based, Huh-7
Hepatitis C virus [4] = assay: Antiviral activity against Hepatitis C virus subtype 1b infected in human HuH7 cells; assay type: functional, organism-based, Hepacivirus hominis; settings: genotype 1b, Huh-7
Candida tropicalis = assay: Antifungal activity against Candida tropicalis after 48 hrs; assay type: functional, organism-based
Pichia kudriavzevii = assay: Antifungal activity against Candida crusei after 48 hrs; assay type: functional, organism-based
Candida parapsilosis = assay: Antifungal activity against Candida parapsilosis after 48 hrs; assay type: functional, organism-based
Candida albicans = assay: Antifungal activity against Candida albicans after 48 hrs; assay type: functional, organism-based
Pseudomonas aeruginosa [5] = assay: Antibacterial activity against multi-resistant Pseudomonas aeruginosa A/16575 after 24 hrs; assay type: functional, organism-based
Escherichia coli [6] = assay: Antibacterial activity against multi-resistant Escherichia coli C/16702 after 24 hrs; assay type: functional, organism-based
[7] = system: Staphylococcus haemolyticus; assay: Antibacterial activity against methicillin-resistant Staphylococcus haemolyticus A/16568 after 24 hrs; assay type: functional, organism-based
Staphylococcus aureus [8] = assay: Antibacterial activity against methicillin-resistant Staphylococcus aureus MRSA 4591 after 24 hrs; assay type: functional, organism-based
Pseudomonas aeruginosa [9] = assay: Antibacterial activity against Pseudomonas aeruginosa CCM 3955 after 24 hrs; assay type: functional, organism-based
Escherichia coli [10] = assay: Antibacterial activity against Escherichia coli CCM 3954 after 24 hrs; assay type: functional, organism-based
Staphylococcus aureus [11] = assay: Antibacterial activity against Staphylococcus aureus CCM 3953 after 24 hrs; assay type: functional, organism-based
Enterococcus faecalis = assay: Antibacterial activity against Enterococcus faecalis CCM 4224 after 24 hrs; assay type: functional, organism-based
[12] = Antiproliferative activity against human HeLaS3 cells after 72 hrs by XTT assay; assay type: functional, cell-based; settings: HeLa S3, 72 h
In short: (§1)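 Antiproliferative test on HL-60 promyelocytic leukemia and HeLa S3 cervical carcinoma cells growing in liquid suspension.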

HL-60 = assay: Antiproliferative activity against human HL60 cells after 72 hrs by XTT assay; assay type: functional, cell-based; settings: HL-60, 72 h; in short: as §1
HepG2 = assay: Antiproliferative activity against human HepG2 cells after 72 hrs by XTT assay; assay type: functional, cell-based; settings: HepG2, 72 h
MRC5 = assay: Cytostatic activity against human MRC5 cells after 72 hrs by MTT assay; assay type: ADME, cell-based; settings: MRC5, 72 h
In short: (§2)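 IC50 is the concentration that cuts cell growth by 50%, read by quantitative metabolic MTT staining after a 3-day treatment. The resistant sublines were made by raising the concentration of the cytotoxic drug step by step. CEM-DNR-bulk (daunorubicin-selected) stably overexpresses mrp-1. K562-TAX (paclitaxel-selected) expresses only mdr-1. HCT116p53−/− carries null p53 alleles. BJ and MRC-5 are nonmalignant fibroblasts.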

BJ = assay: Cytostatic activity against human BJ cells after 72 hrs by MTT assay; assay type: ADME, cell-based; in short: as §2
HCT-116 [13] = assay: Cytostatic activity against p53-deficient human HCT116 cells after 72 hrs by MTT assay; assay type: functional, cell-based; settings: HCT-116, 72 h; in short: as §2
HCT-116 [14] = assay: Cytostatic activity against human HCT116 cells after 72 hrs by MTT assay; assay type: functional, cell-based; settings: HCT-116, 72 h; in short: as §2
A549 = assay: Cytostatic activity against human A549 cells after 72 hrs by MTT assay; assay type: functional, cell-based; settings: A549, 72 h; in short: as §2
K562 [15] = assay: Cytostatic activity against paclitaxel-resistant human K562 cells after 72 hrs by MTT assay; assay type: functional, cell-based; settings: K562, 72 h; in short: as §2
K562 [16] = assay: Cytostatic activity against human K562 cells after 72 hrs by MTT assay; assay type: functional, cell-based; settings: K562, 72 h; in short: as §2
[17] = Cytostatic activity against human CEM-DNR-bulk cells after 72 hrs by MTT assay; assay type: functional, cell-based; in short: as §2
CCRF-CEM = assay: Cytostatic activity against human CCRF-CEM cells after 72 hrs by MTT assay; assay type: functional, cell-based; in short: as §2

| Structure (SMILES) | CC50 [1] [µM] | EC50 (Hepatitis C virus [2]) [µM] | CC50 [3] [µM] | EC50 (Hepatitis C virus [4]) [µM] | Activity (Candida tropicalis) | Activity (Pichia kudriavzevii) | Activity (Candida parapsilosis) | Activity (Candida albicans) | Activity (Pseudomonas aeruginosa [5]) | Activity (Escherichia coli [6]) | Activity [7] | Activity (Staphylococcus aureus [8]) | Activity (Pseudomonas aeruginosa [9]) | Activity (Escherichia coli [10]) | Activity (Staphylococcus aureus [11]) | Activity (Enterococcus faecalis) | IC50 [12] [µM] | IC50 (HL-60) [µM] | IC50 (HepG2) [µM] | IC50 (MRC5) [µM] | other results |
| --- | --- | --- | --- | --- | --- | --- | --- | --- | --- | --- | --- | --- | --- | --- | --- | --- | --- | --- | --- | --- | --- |
| CNc1ncnc2c1c(-c1cc3ccccc3o1)cn2[C@@H]1O[C@H](CO)[C@@H](O)[C@H]1O | > 44 | 13.6 | > 44 | 2.05 | inactive | inactive | inactive | inactive | inactive | inactive | inactive | inactive | inactive | inactive | inactive | inactive | > 20 | 8.95 | > 20 | 75.3 | IC50 (BJ): 75.6 µM; IC50 (HCT-116 [13]): > 20 µM; IC50 (HCT-116 [14]): > 20 µM; IC50 (A549): > 20 µM; IC50 (K562 [15]): > 20 µM; IC50 (K562 [16]): > 20 µM; IC50 [17]: > 20 µM; IC50 (CCRF-CEM): > 20 µM |
| O=c1[nH]cnc2c1c(-c1ccccc1)cn2[C@@H]1O[C@H](CO)[C@@H](O)[C@H]1O | > 44 | > 44 | > 44 | > 44 | inactive | inactive | inactive | inactive | inactive | inactive | inactive | inactive | inactive | inactive | inactive | inactive | > 20 | > 20 | > 20 | > 100 | IC50 (BJ): > 100 µM; IC50 (HCT-116 [13]): > 20 µM; IC50 (HCT-116 [14]): > 100 µM; IC50 (A549): > 100 µM; IC50 (K562 [15]): > 20 µM; IC50 (K562 [16]): > 20 µM; IC50 [17]: > 20 µM; IC50 (CCRF-CEM): > 100 µM |
| O=c1[nH]cnc2c1c(-c1ccoc1)cn2[C@@H]1O[C@H](CO)[C@@H](O)[C@H]1O | > 44 | 22.3 | > 44 | 4.54 | inactive | inactive | inactive | inactive | inactive | inactive | inactive | inactive | inactive | inactive | inactive | inactive | > 20 | 6.37 | 12.1 | > 100 | IC50 (BJ): > 100 µM; IC50 (HCT-116 [13]): 14.8 µM; IC50 (HCT-116 [14]): 10.3 µM; IC50 (A549): > 20 µM; IC50 (K562 [15]): 14.5 µM; IC50 (K562 [16]): 12.5 µM; IC50 [17]: > 20 µM; IC50 (CCRF-CEM): 9.03 µM |
| Cc1ncnc2c1c(-c1ccccc1)cn2[C@@H]1O[C@H](CO)[C@@H](O)[C@H]1O | > 44 | > 44 | > 44 | 34.8 | inactive | inactive | inactive | inactive | inactive | inactive | inactive | inactive | inactive | inactive | inactive | inactive | > 20 | > 20 | > 20 | > 100 | IC50 (BJ): > 100 µM; IC50 (HCT-116 [13]): 95.3 µM; IC50 (HCT-116 [14]): > 100 µM; IC50 (A549): > 20 µM; IC50 (K562 [15]): > 20 µM; IC50 (K562 [16]): > 20 µM; IC50 [17]: > 20 µM; IC50 (CCRF-CEM): > 20 µM |
